In series [1] the test system is HBV DNA replication in HepAD38 cells. The experiment in a line: Anti-HBV activity, 7-day assay in HepAD38 cells. The series is classed as cell-based, hepatitis B virus. The following applies: for fold increase of anti-HBV potency compared to GLP-26: HepAD38 EC50 relative to reference GLP-26; for EC50 / EC90: Hepatitis B virus, HePAD38, 168 h; for EC50: read-out: Anti-HBV activity EC50; for EC90: read-out: Anti-HBV activity EC90.

The nature of series [2]: Cytotoxicity, CellTiter 96 assay in PBM cells. It is filed as cell-based, human. The following applies: human, peripheral blood mononuclear (PBM) cells. The method in brief: (§1)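 Colorimetric non-radioactive cell proliferation read-out (CellTiter 96). CC50 is the test compound concentration that inhibited cell growth by 50%.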
Series [3] in a line: Cytotoxicity, CellTiter 96 assay in CEM cells. The series is classed as cell-based, human. Particulars: human, T lymphoblast (CEM) cells. In a few lines:
as §1

Series [4] in a line: Cytotoxicity, CellTiter 96 assay in Vero cells. The series is classed as cell-based, African green monkey. The following applies: African green monkey, kidney (Vero) cells. The method in brief:
as §1

Series [5] is described as follows: Cytotoxicity, CellTiter 96 assay in HepG2 cells. It is filed as cell-based, human. Particulars: human, hepatocellular carcinoma (HepG2) cells. In a few lines: as §1

Take `C#CC1(NC(=O)C(=O)c2c(C)c(C(=O)Nc3ccc(F)c(F)c3)n(C)c2C)CCCCC1` [Compound 9f, N-(3,4-Difluorophenyl)-4-(2-(1-ethynylcyclohexylamino)-2-oxoacetyl)-1,3,5-trimethyl-1H-pyrrole-2-carboxamide]: in series [1], the “fold increase of anti-HBV potency compared to GLP-26” value (from here on “fold increase of anti-HBV potency”) is reported as “only a moderate improvement”. In addition, the EC50 (as a rule, the concentration giving half of the maximal effect) in series [1] is 3.5 ± 4.8 nM. The EC90 (as a rule, the concentration at which the effect reaches the 90% level) in series [1] was determined as 7.4 ± 9.3 nM. Besides, the CC50 (usually the concentration at which the toxic effect on the cells reaches its halfway point) in series [2] worked out at 23 ± 13 µM; in series [3], 15 µM; in series [4] it was 43 µM; in series [5], 42 ± 23 µM.
Consider `C#CCNC(=O)C(=O)c1c(C)c(C(=O)Nc2ccc(F)c(F)c2)n(CC=C)c1C` [Compound 5d, 1-Allyl-N-(3,4-difluorophenyl)-3,5-dimethyl-4-(2-oxo-2-(prop-2-yn-1-ylamino)acetyl)-1H-pyrrole-2-carboxamide], for which the EC50 in series [1] was determined as 3 ± 1.4 nM. Further, the EC90 in series [1] worked out at 128 ± 150 nM. The CC50 in series [2], in series [3], in series [4] and in series [5] was over 100 µM each time.
On to `C#CCNC(=O)C(=O)c1c(C)c(C(=O)Nc2ccc(F)c(F)c2)n(C2CC2)c1C` [Compound 5e, 1-Cyclopropyl-N-(3,4-difluorophenyl)-3,5-dimethyl-4-(2-oxo-2-(prop-2-yn-1-ylamino)acetyl)-1H-pyrrole-2-carboxamide], for which the 50% effective concentration (EC50) in series [1] is 7.5 ± 7.8 nM. The EC90 in series [1] came to 41.5 ± 12 nM. Moreover, the CC50 in series [2], in series [3], in series [4] and in series [5] was over 100 µM each time.
For the molecule `C#CCNC(=O)C(=O)c1c(C)c(C(=O)Nc2ccc(F)c(F)c2)n(CCCC)c1C` [Compound 5c, 1-Butyl-N-(3,4-difluorophenyl)-3,5-dimethyl-4-(2-oxo-2-(prop-2-yn-1-ylamino)acetyl)-1H-pyrrole-2-carboxamide], the EC50 in series [1] worked out at 87.4 ± 3.7 nM. In addition, in series [1], the EC90 was found to be 556 ± 147 nM. For the same molecule, the CC50 in series [2], in series [3], in series [4] and in series [5] was over 100 µM each time.
On to `C#CCn1c(C)c(C(=O)C(=O)NC(C#C)(CC)CC)c(C)c1C(=O)Nc1ccc(F)c(F)c1` [Compound 10b, N-(3,4-difluorophenyl)-4-(2-((3-ethylpent-1-yn-3-yl)amino)-2-oxoacetyl)-3,5-dimethyl-1-(prop-2-yn-1-yl)-1H-pyrrole-2-carboxamide], for which, in series [1], the EC50 was 7.9 ± 1.6 nM. For the same molecule, the EC90 in series [1] stood at 60 ± 41 nM. Also, the CC50 in series [2] is 53 ± 41 µM; in series [3], 76 ± 17 µM; in series [4], over 100 µM; in series [5], 72 ± 39 µM.
Regarding `C#CC1(NC(=O)C(=O)c2c(C)c(C(=O)Nc3ccc(F)c(F)c3)n(C)c2C)CC1` [Compound 9d, N-(3,4-Difluorophenyl)-4-(2-(1-ethynylcyclopropylamino)-2-oxoacetyl)-1,3,5-trimethyl-1H-pyrrole-2-carboxamide], the “fold increase of anti-HBV potency” value in series [1] is 5–30 fold. Besides, the EC50 in series [1] was 0.8 ± 0.7 nM. Further, the EC90 in series [1] turned out to be 6.1 ± 2.2 nM. Also, the CC50 in series [2], in series [3], in series [4] and in series [5] was over 100 µM in each case.
For `C#CC(CC)(CC)NC(=O)C(=O)c1c(C)c(C(=O)Nc2ccc(F)c(F)c2)n(C)c1C` [Compound 9c, N-(3,4-Difluorophenyl)-4-(2-(3-ethylpent-1-yn-3-ylamino)-2-oxoacetyl)-1,3,5-trimethyl-1H-pyrrole-2-carboxamide], the “fold increase of anti-HBV potency” value in series [1] is recorded as 5–30 fold. In addition, the EC50 in series [1] came to 0.5 ± 0.3 nM. Also, the EC90 in series [1] worked out at 4.6 ± 2.3 nM. In addition, the CC50 came to 26 ± 14 µM in series [2], 16 µM in series [3], 42 µM in series [4] and 44 ± 35 µM in series [5].
`C#CC(C)(C)NC(=O)C(=O)c1c(C)c(C(=O)Nc2ccc(F)c(F)c2)n(C)c1C` [Compound 9a, N-(3,4-Difluorophenyl)-1,3,5-trimethyl-4-(2-((2-methylbut-3-yn-2-yl)amino)-2-oxoacetyl)-1H-pyrrole-2-carboxamide]: the “fold increase of anti-HBV potency” value in series [1] is on record as 5–30 fold. Also, in series [1], the EC50 stood at 0.71 ± 0.22 nM. The EC90 in series [1] was determined as 8.2 ± 0.6 nM. Besides, the CC50 was 64 ± 26 µM in series [2], 25 ± 2 µM in series [3], over 100 µM in series [4] and 91 ± 12 µM in series [5].
Consider `C#CC(C)(CC)NC(=O)C(=O)c1c(C)c(C(=O)Nc2ccc(F)c(F)c2)n(C)c1C` (stereo not shown) [Compound 9b, N-(3,4-Difluorophenyl)-1,3,5-trimethyl-4-(2-(3-methylpent-1-yn-3-ylamino)-2-oxoacetyl)-1H-pyrrole-2-carboxamide], for which the “fold increase of anti-HBV potency” value in series [1] is listed as 5–30 fold. Further, the EC50 in series [1] stood at 0.15 ± 0.07 nM. For the same molecule, the EC90 in series [1] was 6.8 ± 3.4 nM. In addition, the CC50 turned out to be 61 ± 43 µM in series [2], 10 ± 3 µM in series [3], 64 ± 16 µM in series [4] and 84 ± 11 µM in series [5].
`C#CCNC(=O)C(=O)c1c(C)c(C(=O)Nc2ccc(F)c(F)c2)n(CCC)c1C` [Compound 5b, N-(3,4-Difluorophenyl)-3,5-dimethyl-4-(2-oxo-2-(prop-2-yn-1-ylamino)acetyl)-1-propyl-1H-pyrrole-2-carboxamide]: the EC50 in series [1] worked out at 9.1 ± 3.7 nM. The EC90 in series [1] was determined as 44 ± 21 nM. Further, the CC50 in series [2], in series [3], in series [4] and in series [5] was over 100 µM each time.
As for `C#CCNC(=O)C(=O)c1c(C)c(C(=O)Nc2ccc(F)c(F)c2)n(CC#C)c1C` [Compound 5g, N-(3,4-Difluorophenyl)-3,5-dimethyl-4-(2-oxo-2-(prop-2-yn-1-ylamino)acetyl)-1-(prop-2-yn-1-yl)-1H-pyrrole-2-carboxamide], in series [1], the “fold increase of anti-HBV potency” value is over 5 fold. The EC50 in series [1] was determined as 0.88 ± 0.43 nM. Besides, the EC90 in series [1] came out at 10.3 ± 6 nM. Further, the CC50 in series [2], in series [3], in series [4] and in series [5] was over 100 µM throughout.
As for `C#CCNC(=O)C(=O)c1c(C)c(C(=O)Nc2ccc(F)c(F)c2)n(CC)c1C` [Compound 5a, N-(3,4-Difluorophenyl)-1-ethyl-3,5-dimethyl-4-(2-oxo-2-(prop-2-yn-1-ylamino)acetyl)-1H-pyrrole-2-carboxamide], the EC50 in series [1] came out at 7.1 ± 6.2 nM. The EC90 in series [1] was found to be 49.4 ± 12.9 nM. Moreover, the CC50 in series [2], in series [3], in series [4] and in series [5] was over 100 µM in each case.
`C#CCNC(=O)C(=O)c1c(C)c(C(=O)Nc2ccc(F)c(F)c2)n(CC#CCC)c1C` [Compound 5i, N-(3,4-Difluorophenyl)-3,5-dimethyl-4-(2-oxo-2-(prop-2-yn-1-ylamino)acetyl)-1-(pent-2-yn-1-yl)-1H-pyrrole-2-carboxamide]: the EC50 in series [1] stood at 826 ± 172 nM. Also, in series [1], the EC90 came to 3690 nM. The CC50 in series [2], in series [3], in series [4] and in series [5] was over 100 µM throughout.
As to `C#CCNC(=O)C(=O)c1c(C)c(C(=O)Nc2ccc(F)c(F)c2)n(Cc2ccccc2)c1C` [Compound 5j, 1-Benzyl-N-(3,4-difluorophenyl)-3,5-dimethyl-4-(2-oxo-2-(prop-2-yn-1-ylamino)acetyl)-1H-pyrrole-2-carboxamide], the concentration for a half-maximal effect (EC50) in series [1] was 2520 nM. In addition, in series [1], the EC90 was over 10000 nM. Further, the CC50 in series [2], in series [3], in series [4] and in series [5] was over 100 µM throughout.
For `C#CCNC(=O)C(=O)c1c(C)c(C(=O)Nc2ccc(F)c(F)c2)n(CC#CC)c1C` [Compound 5h, 1-(But-2-yn-1-yl)-N-(3,4-difluorophenyl)-3,5-dimethyl-4-(2-oxo-2-(prop-2-yn-1-ylamino)acetyl)-1H-pyrrole-2-carboxamide], the EC50 in series [1] was determined as 45.2 ± 20.1 nM. In addition, the EC90 in series [1] stood at 395 ± 327 nM. The CC50 in series [2], in series [3], in series [4] and in series [5] was over 100 µM throughout.
Take `C#CCNC(=O)C(=O)c1c(C)c(C(=O)Nc2ccc(F)c(F)c2)n(CC2CC2)c1C` [Compound 5f, 1-(Cyclopropylmethyl)-N-(3,4-difluorophenyl)-3,5-dimethyl-4-(2-oxo-2-(prop-2-yn-1-ylamino)acetyl)-1H-pyrrole-2-carboxamide]: the EC50 in series [1] came out at 52.2 ± 27.1 nM. Moreover, the EC90 in series [1] is 52.2 ± 27.1 nM. For the same molecule, the CC50 in series [2], in series [3], in series [4] and in series [5] was over 100 µM each time.
With `C#CC1(NC(=O)C(=O)c2c(C)c(C(=O)Nc3ccc(F)c(F)c3)n(C)c2C)CCC1` [Compound 9e, N-(3,4-Difluorophenyl)-4-(2-(1-ethynylcyclobutylamino)-2-oxoacetyl)-1,3,5-trimethyl-1H-pyrrole-2-carboxamide], the “fold increase of anti-HBV potency” value in series [1] is 5–30 fold. Also, the EC50 in series [1] was found to be 0.3 ± 0.4 nM. The EC90 in series [1] came out at 1.9 ± 1.5 nM. In addition, the CC50 in series [2] is over 100 µM; in series [3] it was over 100 µM; in series [4], over 100 µM; in series [5], 98 µM.

Source of the values: article PMC10765384 (Bioorganic chemistry, 2023).
